# Calls of active or inactive are those of the source. The rule behind the calls is not given here.
# Key:
# Plasmodium berghei [1] = assay: Antiparasitic activity as reduced parasitaemia against Plasmodium berghei ANKA infected Swiss mice (Mus musculus) at 10 mg/kg intraperitoneal dose 64 hrs post infection; format: functional, organism-based; parameters: dose 10 mg/kg
# Method in brief: (§1)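 Male Swiss mice were infected i.p. with 10^7 P. berghei ANKA-parasitized erythrocytes. At 64 h (3-5% parasitemia) they received a single i.p. dose of piperaquine phosphate suspension: 300, 900 or 2,700 μg in 100 μl (about 10, 30, 90 mg/kg). Parasitemia came from May-Grünwald Giemsa tail-blood thin films, counting 30-100 fields (detection limit about 0.002%). Groups had 13-14 mice; controls had 8.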
# Plasmodium berghei [2] = assay: Antiparasitic activity as reduced parasitaemia after 24 hrs against Plasmodium berghei ANKA infected Swiss mice (Mus musculus) at 30 mg/kg intraperitoneal dose 64 hrs post infection; format: functional, organism-based; parameters: dose 30 mg/kg; method in brief: as §1
# Plasmodium berghei [3] = assay: Antiparasitic activity as reduced parasitaemia against Plasmodium berghei ANKA infected Swiss mice (Mus musculus) at 30 mg/kg intraperitoneal dose 64 hrs post infection; format: functional, organism-based; parameters: dose 30 mg/kg; method in brief: as §1
# Plasmodium berghei [4] = assay: Antiparasitic activity as reduced parasitaemia against Plasmodium berghei ANKA infected Swiss mice (Mus musculus) at 90 mg/kg intraperitoneal dose 64 hrs post infection; format: functional, organism-based; parameters: dose 90 mg/kg; method in brief: as §1
# Plasmodium berghei [5] = assay: Antiparasitic activity as reduced parasitaemia at day 3 against Plasmodium berghei ANKA infected Swiss mice (Mus musculus) at 30 mg/kg intraperitoneal dose 64 hrs post infection; format: functional, organism-based; parameters: dose 30 mg/kg; method in brief: as §1
# Plasmodium berghei [6] = assay: Antiparasitic activity as parasitaemia against Plasmodium berghei ANKA infected Swiss mice (Mus musculus) at 30 mg/kg intraperitoneal dose 64 hrs post infection; format: functional; method in brief: as §1
# Plasmodium berghei [7] = assay: Antiparasitic activity as reduced parasitaemia after 36 hrs against Plasmodium berghei ANKA infected Swiss mice (Mus musculus) at 30 mg/kg intraperitoneal dosed 64 hrs post infection; format: functional; method in brief: as §1
# Plasmodium berghei [8] = assay: Antiparasitic activity as median survival time against Plasmodium berghei ANKA infected Swiss mice (Mus musculus) at 10 mg/kg intraperitoneal dose 64 hrs post infection; format: functional
# Method in brief: (§2)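 Male Swiss mice (5–6 weeks) inoculated i.p. with 10^7 P. berghei ANKA-parasitized erythrocytes. At 64 h (3–5% parasitemia), each received a single i.p. 100 μl PQP suspension in 50% glycerol, 30% phosphate buffer (pH 7.1) and 20% polysorbate 80. Parasitemia was followed on tail-vein Giemsa smears. Mice were euthanized at >40% parasitemia or >10% weight loss within 24 h. Groups of 14 treated, 8 controls.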
# Plasmodium berghei [9] = assay: Antiparasitic activity as reduced parasitaemia after 36 hrs against Plasmodium berghei ANKA infected Swiss mice (Mus musculus) at 10 mg/kg intraperitoneal dosed 64 hrs post infection; format: functional
# Method in brief: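 Male Swiss mice (5–6 weeks) infected i.p. with 10^7 P. berghei ANKA-parasitized erythrocytes from BALB/c donor blood diluted in citrate-phosphate-dextrose. Single i.p. dose given at 64 h, suspended in 50% glycerol/30% phosphate buffer pH 7.1/20% polysorbate 80, 100 µl. n = 14; vehicle controls n = 8. Parasitemia counted on methanol-fixed, May-Grünwald Giemsa tail-vein smears, expressed as fold decline from predose level.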
# Plasmodium berghei [10] = assay: Antiparasitic activity as parasitaemia at day 60 against Plasmodium berghei ANKA infected Swiss mice (Mus musculus) at 90 mg/kg intraperitoneal dose 64 hrs post infection; format: functional; method in brief: as §1
# Plasmodium berghei [11] = assay: Antiparasitic activity as peripheral parasitaemia 2 weeks after day 60 reinfection against Plasmodium berghei ANKA infected Swiss mice (Mus musculus) at 90 mg/kg intraperitoneal dose 64 hrs post infection; format: functional
# Method in brief: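 Swiss mice given a single i.p. 90 mg/kg piperaquine phosphate 64 h after P. berghei ANKA infection were reinoculated i.p. with 10^7 parasitized erythrocytes on day 60. Age-matched previously uninfected mice (untreated, vehicle, or drug on day 0) were inoculated alongside. Parasitemia was read daily from Giemsa-stained tail-blood films for 2 weeks.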
# Plasmodium berghei [12] = assay: Antiparasitic activity as parasitaemia at day 16 against Plasmodium berghei ANKA infected Swiss mice (Mus musculus) at 90 mg/kg intraperitoneal dose 64 hrs post infection; format: functional; method in brief: as §1
# Plasmodium berghei [13] = assay: Antiparasitic activity as parasitaemia against Plasmodium berghei ANKA infected Swiss mice (Mus musculus) at 10 mg/kg intraperitoneal dose 64 hrs post infection; format: functional; method in brief: as §1
# Plasmodium berghei [14] = assay: Antiparasitic activity as reduced parasitaemia at day 22-30 against Plasmodium berghei ANKA infected Swiss mice (Mus musculus) at 30 mg/kg intraperitoneal dose 64 hrs post infection; format: functional; parameters: scale not given: the % may be the effect or the level left; method in brief: as §1
# Plasmodium berghei [15] = assay: Antiparasitic activity as median survival time after 30 days against Plasmodium berghei ANKA infected Swiss mice (Mus musculus) at 30 mg/kg intraperitoneal dose 64 hrs post infection; format: functional; method in brief: as §2
# Plasmodium berghei [16] = assay: Antiparasitic activity as parasitaemia after 4 days against Plasmodium berghei ANKA infected Swiss mice (Mus musculus) at 90 mg/kg intraperitoneal dose; format: functional; method in brief: as §1
# Plasmodium berghei [17] = assay: Antiparasitic activity as mean parasitaemia after 22 days against Plasmodium berghei ANKA infected Swiss mice (Mus musculus) at 30 mg/kg intraperitoneal dose 64 hrs post infection; format: functional; method in brief: as §1
# Mus musculus [18] = assay: Apparent volume of distribution in Swiss mice (Mus musculus) infected with Plasmodium berghei ANKA at 90 mg/kg, intraperitoneally administered 64 hrs after infection; format: ADME, organism-based; parameters: dose 90 mg/kg, route intraperitoneal; details: in vivo, ip
# Method in brief: (§3)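 P. berghei ANKA-infected male Swiss mice (10^7 parasitized erythrocytes i.p.) got one i.p. dose of 2,700 μg piperaquine phosphate (about 90 mg/kg) in glycerol/phosphate buffer/polysorbate 80 suspension, 64 h post-inoculation. Cardiac blood was drawn from 5 mice per time point, 0 h to […]. Plasma piperaquine was measured by HPLC, with concentrations normalized to 90 mg/kg. Noncompartmental and two-compartment fits (1/y2 weighting) used group means.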
# [19] = Plasma concentration in Swiss mice (Mus musculus) infected with Plasmodium berghei ANKA at 90 mg/kg, intraperitoneally administered 64 hrs after infection measured after 30 days; format: ADME, organism-based; parameters: dose 90 mg/kg, route intraperitoneal; details: ip; method in brief: as §3
# Mus musculus [20] = assay: Apparent volume of distribution in healthy Swiss mouse at 90 mg/kg, ip; format: ADME, organism-based; parameters: dose 90 mg/kg, route intraperitoneal; details: in vivo
# Method in brief: (§4)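 Uninfected male Swiss mice (6 weeks old) received a single i.p. dose of 2,700 μg piperaquine phosphate suspension (about 90 mg/kg). Cardiac-puncture blood was collected under pentobarbitone from n = 5 per time, 0 h to 25 days. Lithium heparin plasma was assayed by HPLC and normalized to a 90 mg/kg dose. Mean profiles were analysed noncompartmentally and by a two-compartment model (1/y2 weighting).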
# [21] = AUC in Swiss mice (Mus musculus) infected with Plasmodium berghei ANKA at 90 mg/kg, intraperitoneally administered 64 hrs after infection; format: ADME, organism-based; parameters: dose 90 mg/kg, route intraperitoneal; details: plasma, ip; method in brief: as §3
# Mus musculus [22] = assay: Plasma concentration in Swiss mice (Mus musculus) infected with Plasmodium berghei ANKA at 90 mg/kg, intraperitoneally administered 64 hrs after infection measured after 2 to 7 days; format: ADME, organism-based; parameters: dose 90 mg/kg, route intraperitoneal; details: in vivo, ip; method in brief: as §3
# [23] = Terminal half life in healthy Swiss mouse at 90 mg/kg, ip by two compartment model assay; format: ADME, organism-based; parameters: dose 90 mg/kg, route intraperitoneal; details: in vivo, read-out: beta t1/2 (converted); method in brief: as §4
# Plasmodium berghei [24] = assay: Antiparasitic activity as survival at day 30 against Plasmodium berghei ANKA infected Swiss mice (Mus musculus) at 30 mg/kg intraperitoneal dose 64 hrs post infection; format: functional; method in brief: as §2
# [25] = Terminal half life in Swiss mice (Mus musculus) infected with Plasmodium berghei ANKA at 90 mg/kg, intraperitoneally by two compartment model assay; format: ADME, organism-based; parameters: dose 90 mg/kg, route intraperitoneal; details: in vivo, ip, read-out: beta t1/2 (converted); method in brief: as §3
# Plasmodium berghei [26] = assay: Antiparasitic activity as parasitaemia after 36 hrs against Plasmodium berghei ANKA infected Swiss mice (Mus musculus) at 90 mg/kg intraperitoneal dose 64 hrs post infection; format: functional; method in brief: as §1
# [27] = Half life in healthy Swiss mouse at 90 mg/kg, ip; format: ADME, organism-based; parameters: dose 90 mg/kg, route intraperitoneal; details: in vivo; method in brief: as §4
# [28] = Plasma concentration in Swiss mice (Mus musculus) infected with Plasmodium berghei ANKA at 90 mg/kg, intraperitoneally administered 64 hrs after infection measured after 36 hrs; format: ADME, organism-based; parameters: dose 90 mg/kg, route intraperitoneal; details: ip; method in brief: as §3
# [29] = Apparent clearance in healthy Swiss mouse at 90 mg/kg, ip; format: ADME, organism-based; parameters: dose 90 mg/kg, route intraperitoneal; details: in vivo; method in brief: as §4
# [30] = Toxicity in mouse; format: organism-based; details: in vivo
# [31] = Apparent clearance in Swiss mice (Mus musculus) infected with Plasmodium berghei ANKA at 90 mg/kg, intraperitoneally administered 64 hrs after infection; format: ADME, organism-based; parameters: dose 90 mg/kg, route intraperitoneal; details: in vivo, ip; method in brief: as §3
# Plasmodium berghei [32] = assay: Antiparasitic activity as survival at day 30 against Plasmodium berghei ANKA infected Swiss mice (Mus musculus) at 10 mg/kg intraperitoneal dose 64 hrs post infection; format: functional; method in brief: as §2
# Plasmodium berghei [33] = assay: Antimalarial activity against chloroquine-sensitive Plasmodium berghei by Peters 4 day test; details: 96 h
# [34] = Terminal half life in adult human; format: ADME, organism-based; details: in vivo, read-out: beta t1/2 (converted)
# [35] = Half life in Swiss mice (Mus musculus) infected with Plasmodium berghei ANKA at 90 mg/kg, intraperitoneally administered 64 hrs after infection; format: ADME, organism-based; parameters: dose 90 mg/kg, route intraperitoneal; details: in vivo, ip; method in brief: as §3
# [36] = Plasma concentration in Swiss mice (Mus musculus) infected with Plasmodium berghei ANKA at 90 mg/kg, intraperitoneally administered 64 hrs after infection measured after 2 hrs; format: ADME, organism-based; parameters: dose 90 mg/kg, route intraperitoneal; details: ip; method in brief: as §3
# [37] = Initial half life in healthy Swiss mouse at 90 mg/kg, ip by two compartment model assay; format: ADME, organism-based; parameters: dose 90 mg/kg, route intraperitoneal; details: in vivo, read-out: alphat1/2 (converted); method in brief: as §4
# [38] = Terminal half life in human children; format: ADME, organism-based; details: in vivo, read-out: beta t1/2 (converted)
# [39] = AUC in healthy Swiss mouse at 90 mg/kg, ip; format: ADME, organism-based; parameters: dose 90 mg/kg, route intraperitoneal; details: plasma; method in brief: as §4
# [40] = Plasma concentration in Swiss mice (Mus musculus) infected with Plasmodium berghei ANKA at 90 mg/kg, intraperitoneally administered 64 hrs after infection measured after 60 days; format: ADME, organism-based; parameters: dose 90 mg/kg, route intraperitoneal; details: ip; method in brief: as §3
# [41] = Initial half life in Swiss mice (Mus musculus) infected with Plasmodium berghei ANKA at 90 mg/kg, intraperitoneally by two compartment model assay; format: ADME, organism-based; parameters: dose 90 mg/kg, route intraperitoneal; details: in vivo, ip, read-out: alphat1/2 (converted); method in brief: as §3
# Plasmodium berghei [42] = assay: Antiparasitic activity as survival at day 30 against Plasmodium berghei ANKA infected Swiss mice (Mus musculus) at 20-30 mg/kg intraperitoneal dose 64 hrs post infection; format: functional
compound,measurement,setting,value
Clc1ccc2c(N3CCN(CCCN4CCN(c5ccnc6cc(Cl)ccc56)CC4)CC3)ccnc2c1,Activity,Plasmodium berghei [1],Active
same,Activity,Plasmodium berghei [2],Active
same,Activity,Plasmodium berghei [3],Active
same,Activity,Plasmodium berghei [4],Active
same,Activity,Plasmodium berghei [5],Active
C[C@H]1[C@@H](O)O[C@@H]2O[C@@]3(C)CC[C@H]4[C@H](C)CC[C@@H]1[C@@]24OO3 [ARTENIMOL],Activity,Plasmodium berghei [6],4.6%
same,fold change (FC),Plasmodium berghei [7],11.9
Clc1ccc2c(N3CCN(CCCN4CCN(c5ccnc6cc(Cl)ccc56)CC4)CC3)ccnc2c1.O=P(O)(O)O [PIPERAQUINE PHOSPHATE],Activity,Plasmodium berghei [8],10 days
same,fold change (FC),Plasmodium berghei [9],12.8
same,Activity,Plasmodium berghei [10],< 0.1%
same,Activity,Plasmodium berghei [11],<1%
same,Activity,Plasmodium berghei [12],1.8%
same,Activity,Plasmodium berghei [13],1.5%
same,Activity,Plasmodium berghei [14],0.1%
same,Activity,Plasmodium berghei [15],54 days
same,Activity,Plasmodium berghei [16],>10%
same,Activity,Plasmodium berghei [17],11%
Clc1ccc2c(N3CCN(CCCN4CCN(c5ccnc6cc(Cl)ccc56)CC4)CC3)ccnc2c1 [PIPERAQUINE],Vd,Mus musculus [18],1059 L/kg
same,concentration at 720 h,[19],> 10 ng/mL
same,Vd,Mus musculus [20],956 L/kg
same,AUC at 64 h,[21],27300 ng·h/mL
same,Cp,Mus musculus [22],20 ng/mL
same,half-life,[23],20.7 days
same,Activity,Plasmodium berghei [24],70%
same,half-life,[25],15.4 days
same,Activity,Plasmodium berghei [26],0.002%
same,half-life,[27],17.8 days
same,concentration at 36 h,[28],45 ng/mL
same,CL/F,[29],25.8 mL/min/kg
same,LD50,[30],1100 mg/kg
same,CL/F,[31],31.7 mL/min/kg
same,Activity,Plasmodium berghei [32],0%
same,ED50,Plasmodium berghei [33],4.5 mg/kg
same,half-life,[34],23 days
same,half-life,[35],16.1 days
same,concentration at 2 h,[36],250 ng/mL
same,half-life,[37],0.59 days
same,half-life,[38],14 days
same,AUC,[39],33500 ng·h/mL
same,concentration at 1440 h,[40],3 ng/mL
same,half-life,[41],0.35 days
same,Activity,Plasmodium berghei [42],50%
